Laboratory results reported in ChEMBL document CHEMBL1806449, “A class of Trp-Trp-AA-OBzl: Synthesis, in vitro anti-proliferation/in vivo anti-tumor evaluation, intercalation-mechanism investigation and 3D QSAR analysis” (Eur J Med Chem, 2011).
The source made the active and inactive calls. No cut-off for these calls is given here. Peptide text beside a SMILES is read from it. * marks the point of attachment. OBn = c1ccc(CO*)cc1

Tests used:
CCRF S-180 [1] = experiment: Antiproliferative activity against mouse S180 cells after 48 hrs by MTT assay; type: functional, cell-based; conditions: CCRF S-180, 48 h
Mus musculus [2] = experiment: Toxicity in ICR mouse xenografted with mouse S180 cells assessed as effect on kidney weight at 2 umol/kg; type: organism-based, CCRF S-180; conditions: in vivo
Mus musculus [3] = experiment: Toxicity in ICR mouse xenografted with mouse S180 cells assessed as increase in body weight at 2 umol/kg; type: organism-based, CCRF S-180; conditions: in vivo
B16 = experiment: Antiproliferative activity against mouse B16 cells after 48 hrs by MTT assay; type: functional, cell-based; conditions: B16, 48 h
K562 = experiment: Antiproliferative activity against human K562 cells after 48 hrs by MTT assay; type: functional, cell-based; conditions: K562, 48 h
HepG2 = experiment: Antiproliferative activity against human HepG2 cells after 48 hrs by MTT assay; type: functional, cell-based; conditions: HepG2, 48 h
Mus musculus [4] = experiment: Toxicity in ICR mouse xenografted with mouse S180 cells assessed as increase in spleen index at 2 umol/kg; type: organism-based, CCRF S-180; conditions: in vivo
CCRF S-180 [5] = experiment: Antitumor activity against mouse S180 cells xenografted in ICR mouse assessed as tumor growth inhibition at 8.9 umol/kg, ip administered 1 day after tumor inoculation qd for 7 days; type: functional; conditions: CCRF S-180, ip, read-out: GI
Summary of the method: (§1)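 Male ICR mice 10–12 weeks; S180 from ascites serially transplanted weekly; 1×10^7 viable cells in 0.2 ml NS implanted s.c. at right oxter; 24 h later randomized (10 per group); daily i.p. 8.9, 0.89 or 0.089 µmol/kg/day in 0.2 ml NS, 7 days; NS and cytarabine controls; sacrificed 24 h after last dose; inhibition % = [1−(Tw/Cw)]×100.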

H22 = experiment: Antiproliferative activity against mouse H22 cells after 48 hrs by MTT assay; type: functional, cell-based; conditions: H22, 48 h
Mus musculus [6] = experiment: Toxicity in ICR mouse xenografted with mouse S180 cells assessed as effect on brain weight at 2 umol/kg; type: organism-based, CCRF S-180; conditions: in vivo
Mus musculus [7] = experiment: Toxicity in ICR mouse xenografted with mouse S180 cells assessed as effect on liver weight at 2 umol/kg; type: organism-based, CCRF S-180; conditions: in vivo
CCRF S-180 [8] = experiment: Antitumor activity against mouse S180 cells xenografted in ICR mouse assessed as tumor growth inhibition at 0.89 umol/kg, ip administered 1 day after tumor inoculation qd for 7 days; type: functional; conditions: CCRF S-180, ip, read-out: GI; summary of the method: as §1
CCRF S-180 [9] = experiment: Antitumor activity against mouse S180 cells xenografted in ICR mouse assessed as tumor growth inhibition at 0.089 umol/kg, ip qd administered 1 day after tumor inoculation for 7 days; type: functional; conditions: CCRF S-180, ip, read-out: GI; summary of the method: as §1
Mus musculus [10] = experiment: Acute toxicity in ICR mouse assessed as tetanus at 500 mg/kg, ip administered qd for 7 days; type: organism-based; set-up: dose 500 mg/kg, route intraperitoneal; conditions: in vivo, 168 h
Mus musculus [11] = experiment: Acute toxicity in ICR mouse assessed as supination at 500 mg/kg, ip administered qd for 7 days; type: organism-based; set-up: dose 500 mg/kg, route intraperitoneal; conditions: in vivo, 168 h
Mus musculus [12] = experiment: Acute toxicity in ICR mouse assessed as jumping at 500 mg/kg, ip administered qd for 7 days; type: organism-based; set-up: dose 500 mg/kg, route intraperitoneal; conditions: in vivo, 168 h
Nucleic Acid [13] = experiment: Binding affinity to double strand calf thymus DNA assessed as melting temperature; type: nucleic-acid assay; conditions: Bos taurus
Summary of the method: (§2)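 CT DNA in PBS pH 7.4, alone or with compound; temperature raised 1 °C/min with absorbance at 279 nm; Tm taken as temperature giving 50% absorbance increase.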

Mus musculus [14] = experiment: Toxicity in ICR mouse xenografted with mouse S180 cells assessed as effect on kidney weight at 8.9 umol/kg; type: organism-based, CCRF S-180; conditions: in vivo
Summary of the method: (§3)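 S180-bearing male ICR mice (10–12 weeks; 1×10^7 cells s.c. right oxter; 12 per group), daily i.p. 8.9 µmol/kg for seven days starting 24 h after implantation; NS, cytarabine and doxorubicin controls; liver, brain, kidney weights, spleen index and body-weight gain recorded.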

Mus musculus [15] = experiment: Acute toxicity in ICR mouse assessed as twitch at 500 mg/kg, ip administered qd for 7 days; type: organism-based; set-up: dose 500 mg/kg, route intraperitoneal; conditions: in vivo, 168 h
Mus musculus [16] = experiment: Toxicity in ICR mouse xenografted with mouse S180 cells assessed as effect on liver weight at 8.9 umol/kg; type: organism-based, CCRF S-180; conditions: in vivo; summary of the method: as §3
Mus musculus [17] = experiment: Toxicity in ICR mouse xenografted with mouse S180 cells assessed as increase in spleen index at 8.9 umol/kg; type: organism-based, CCRF S-180; conditions: in vivo; summary of the method: as §3
Mus musculus [18] = experiment: Toxicity in ICR mouse xenografted with mouse S180 cells assessed as increase in body weight at 8.9 umol/kg; type: organism-based, CCRF S-180; conditions: in vivo; summary of the method: as §3
Mus musculus [19] = experiment: Acute toxicity in ICR mouse assessed as apparent changes in any organ at 500 mg/kg, ip administered qd for 7 days; type: organism-based; set-up: dose 500 mg/kg, route intraperitoneal; conditions: in vivo, 168 h
Nucleic Acid [20] = experiment: Binding affinity to calf thymus DNA assessed as increase in DNA viscosity at compound to DNA ratio of 0.36; type: nucleic-acid assay; conditions: Bos taurus
Summary of the method: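 Relative viscosity of CT DNA solutions measured at compound/CT DNA ratios 0–0.36.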

Nucleic Acid [21] = experiment: Binding affinity to double stranded calf thymus DNA assessed as change in melting temperature per minute; type: nucleic-acid assay; conditions: Bos taurus; summary of the method: as §2
Mus musculus [22] = experiment: Toxicity in ICR mouse xenografted with mouse S180 cells assessed as effect on brain weight at 8.9 umol/kg; type: organism-based, CCRF S-180; conditions: in vivo; summary of the method: as §3
Mus musculus [23] = experiment: Acute toxicity in ICR mouse assessed as tremors at 500 mg/kg, ip administered qd for 7 days; type: organism-based; set-up: dose 500 mg/kg, route intraperitoneal; conditions: in vivo, 168 h
[24] = Acute toxicity in ip dosed ICR mouse assessed as lethal dose; type: organism-based; conditions: in vivo
Summary of the method: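 Male ICR mice, 24 weeks old, got a single i.p. injection of 500 mg/kg in 0.2 ml NS (normal saline). They were watched for 7 days for neurotoxic behaviour (tremor, twitch, jumping, tetanus, supination) and for death.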

Mus musculus [25] = experiment: Acute toxicity in ICR mouse assessed as mortality at 500 mg/kg, ip administered qd for 7 days; type: organism-based; set-up: dose 500 mg/kg, route intraperitoneal; conditions: in vivo, 168 h

Structure (SMILES) | IC50 (CCRF S-180 [1]) [µM] | Activity (Mus musculus [2]) [g] | Activity (Mus musculus [3]) [g] | IC50 (B16) [µM] | IC50 (K562) [µM] | IC50 (HepG2) [µM] | Activity (Mus musculus [4]) | inhibition in vivo at 8.9 µmol/kg (CCRF S-180 [5]) [%] | IC50 (H22) [µM] | Activity (Mus musculus [6]) [g] | Activity (Mus musculus [7]) [g] | inhibition in vivo at 0.89 µmol/kg (CCRF S-180 [8]) [%] | inhibition in vivo at 0.089 µmol/kg (CCRF S-180 [9]) [%] | also measured
COc1cccc2c1C(=O)c1c(O)c3c(c(O)c1C2=O)C[C@@](O)(C(=O)CO)C[C@@H]3O[C@H]1C[C@H](N)[C@H](O)[C@H](C)O1 [DOXORUBICIN] | 29.2 | 0.15 | 6.12 | 21.5 | 17.2 | 17.5 | 7.31 | 48.2 | 36.5 | 0.25 | 1.61 | – | – | –
Nc1ccn([C@@H]2O[C@H](CO)[C@@H](O)[C@@H]2O)c(=O)n1 [CYTARABINE] | 25.4 | 0.16 | 7.12 | 30.6 | 24.3 | 26.2 | 7.5 | 31.9 | 26 | 0.29 | 1.62 | 20.6 | 7.86 | –
CC(C)[C@H](NC(=O)[C@H](Cc1c[nH]c2ccccc12)NC(=O)[C@@H](N)Cc1c[nH]c2ccccc12)C(=O)OCc1ccccc1 (H-Trp-Trp-Val-OBn) | 8.14 | – | – | 11.2 | 8.27 | 9.49 | – | 79.5 | 9.97 | – | – | 70.2 | 41.7 | Activity (Mus musculus [10]): Non-toxic; Activity (Mus musculus [11]): Non-toxic; Activity (Mus musculus [12]): Non-toxic; Tm (Nucleic Acid [13]): 22 °C; Activity (Mus musculus [14]): 0.15 g; Activity (Mus musculus [15]): Non-toxic; Activity (Mus musculus [16]): 1.89 g; Activity (Mus musculus [17]): 7.97; Activity (Mus musculus [18]): 9.97 g; Activity (Mus musculus [19]): Non-toxic; Activity (Nucleic Acid [20]): Active; ΔTm (Nucleic Acid [21]): 1 °C; Activity (Mus musculus [22]): 0.27 g; Activity (Mus musculus [23]): Non-toxic; LD50 [24]: > 500 mg/kg; Activity (Mus musculus [25]): Non-toxic
